Results gathered from unrelated publications.
pIC50: −log10 of the molar value.
Cell line: Vero
Observed: cell growth or viability

| SMILES | assay | setting | quantity | result |
| --- | --- | --- | --- | --- |
| NC1=C(Cl)C(=O)c2c(C(O)CO)c[nH]c2C1=O (centres unmarked) | MTT | 72 h | pIC50 | < 4.71 |
| Cc1[nH]c(=O)c(CNC(=O)c2ccc(C(F)(F)F)o2)c2c1CCCC2 | MTT | 72 h | IC50 | > 50 µg/mL |
| Cc1ccc(C)n1-c1ccc(-c2nnc(-c3ccc(Br)cc3)[nH]2)cc1 | MTT | 72 h | pIC50 | 3.64 |
| Oc1ncnc2cc(Nc3nc(-c4ccc(Br)cc4)cs3)ccc12 | MTT |  | pIC50 | < 4.30 |
| Cc1ccc(C)n1-c1ccc(-c2nnco2)cc1 | MTT | 72 h | pIC50 | 3.67 |
| Nc1c(-c2ccc([N+](=O)[O-])cc2)nc2cnccn12 | MTT | 48 h | pIC50 | 4.10 |
| Nc1nc(N)c(CNCCc2ccc(F)cc2)c(C2CCCCC2)n1 | SRB |  | pIC50 | 4.66 |
| NNC(=O)c1ccncc1 | MTT | 72 h | pIC50 | < 3.35 |
| COc1cc(OC)cc(-c2ccc(C(=O)NCc3c4c(c(C)[nH]c3=O)CCCC4)cc2)c1 | MTT | 72 h | IC50 | > 50 µg/mL |
| N#Cc1nn(-c2ccc(N=Nc3ccccc3)cc2)c(=N)n(S(=O)(=O)c2ccc(N)cc2)c1=O |  |  | pIC50 | 4.26 |
| Nc1nc(N)c(CNCCc2ccc(Cl)cc2)c(C2CCCCC2)n1 | SRB |  | pIC50 | 4.64 |
| NC1=NN(c2ccccc2)C(=O)C1=NNc1ccc(N=Nc2ccccc2)cc1 |  |  | pIC50 | 4.35 |
| CC(C)(C)Nc1c(-c2ccc(N)cc2)nc2cnccn12 | MTT | 48 h | pIC50 | 4.12 |
| Nc1nc(N)c(CNCCc2ccc(Cl)c(Cl)c2)c(C2CCCCC2)n1 | SRB |  | pIC50 | 4.68 |
| O=[N+]([O-])c1ccc(-c2nc3ccccn3c2NC2CCCCC2)cc1 | MTT | 48 h | pIC50 | 4.07 |
| COc1cccc(CCNCc2c(N)nc(N)nc2-c2ccccc2)c1 | SRB |  | pIC50 | < 4.00 |

| SMILES | assay | setting | quantity | result |
| --- | --- | --- | --- | --- |
| Oc1ncnc2cc(Nc3nc(-c4ccc(C(F)(F)F)cc4)cs3)ccc12 | MTT |  | pIC50 | < 4.30 |
| Nc1nc(N)c(CNCCc2ccccc2F)c(C2CCCCC2)n1 | SRB |  | pIC50 | 4.66 |
| Cc1ccc(C)n1-c1ccc(-c2nnc(S)s2)cc1 | MTT | 72 h | pIC50 | 3.66 |
| CN(C)c1ccc(-c2nc3cnccn3c2N)cc1 | MTT | 48 h | pIC50 | 4.04 |
| Oc1ncnc2cc(Nc3nc(-c4ccc(Cl)cc4)cs3)ccc12 | MTT |  | pIC50 | < 4.30 |
| CC(C)(C)Nc1c(-c2ccccc2N)nc2cnccn12 | MTT | 48 h | pIC50 | 4.07 |
| N=C1C(Cl)=C(N)C(=O)c2[nH]cc(C(O)CO)c21 (centres unmarked) | MTT | 72 h | pIC50 | 4.85 |
| Nc1ccc(-c2nc3ccccn3c2N)cc1 | MTT | 48 h | pIC50 | 4.06 |
| Nc1nc(N)c(CNCCc2cccc(Cl)c2)c(C2CCCCC2)n1 | SRB |  | pIC50 | 4.64 |
| Nc1ccc(-c2csc(Nc3ccc4c(O)ncnc4c3)n2)cc1 | MTT |  | pIC50 | < 4.30 |
| CN(C)c1ccc(-c2nc3cnccn3c2NC(C)(C)C)cc1 | MTT | 48 h | pIC50 | < 4.00 |
| C#Cc1cccc(Nc2ncnc3cc(OCCOC)c(OCCOC)cc23)c1 | MTT |  | pIC50 | < 4.52 |
| COc1ccccc1CCNCc1c(N)nc(N)nc1C1CCCCC1 | SRB |  | pIC50 | 4.68 |
| O=[N+]([O-])c1ccc(/C(O)=C/C(=S)S)cc1 | MTT | 48 h | IC50 | 255 µg/mL |
| Nc1nc(N)c(CNCCc2cccc(F)c2)c(C2CCCCC2)n1 | SRB |  | pIC50 | 4.60 |
| Nc1ccc(-c2nc3cnccn3c2NC2CCCCC2)cc1 | MTT | 48 h | pIC50 | 4.12 |
